From ChEMBL document CHEMBL1123129, “Hypolipidemic activity of indan-1,3-dione derivatives in rodents” (J Med Chem, 1985) come the findings set out here.

Series [1] concerns the target Acetyl-CoA carboxylase 1 (Mus musculus) (UniProt Q5SWU9). Kind of series: In Vitro evaluation for the CF1 liver enzyme activity on Acetyl-CoA carboxylase at concentration 100 uM. A digest of the protocol:
(§1)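 Liver was taken from CF1 male mice and made into 10% homogenates, which were incubated with test compound at 50, 100 or 200 µM. Each enzyme was assayed by its literature method, and protein was measured by Lowry. N = 6. Activity is expressed as % of untreated control ± SD.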

Series [2] deals with T1, ATP-citrate synthase (Mus musculus) (UniProt Q91V92).
T1 sequence (whole entry): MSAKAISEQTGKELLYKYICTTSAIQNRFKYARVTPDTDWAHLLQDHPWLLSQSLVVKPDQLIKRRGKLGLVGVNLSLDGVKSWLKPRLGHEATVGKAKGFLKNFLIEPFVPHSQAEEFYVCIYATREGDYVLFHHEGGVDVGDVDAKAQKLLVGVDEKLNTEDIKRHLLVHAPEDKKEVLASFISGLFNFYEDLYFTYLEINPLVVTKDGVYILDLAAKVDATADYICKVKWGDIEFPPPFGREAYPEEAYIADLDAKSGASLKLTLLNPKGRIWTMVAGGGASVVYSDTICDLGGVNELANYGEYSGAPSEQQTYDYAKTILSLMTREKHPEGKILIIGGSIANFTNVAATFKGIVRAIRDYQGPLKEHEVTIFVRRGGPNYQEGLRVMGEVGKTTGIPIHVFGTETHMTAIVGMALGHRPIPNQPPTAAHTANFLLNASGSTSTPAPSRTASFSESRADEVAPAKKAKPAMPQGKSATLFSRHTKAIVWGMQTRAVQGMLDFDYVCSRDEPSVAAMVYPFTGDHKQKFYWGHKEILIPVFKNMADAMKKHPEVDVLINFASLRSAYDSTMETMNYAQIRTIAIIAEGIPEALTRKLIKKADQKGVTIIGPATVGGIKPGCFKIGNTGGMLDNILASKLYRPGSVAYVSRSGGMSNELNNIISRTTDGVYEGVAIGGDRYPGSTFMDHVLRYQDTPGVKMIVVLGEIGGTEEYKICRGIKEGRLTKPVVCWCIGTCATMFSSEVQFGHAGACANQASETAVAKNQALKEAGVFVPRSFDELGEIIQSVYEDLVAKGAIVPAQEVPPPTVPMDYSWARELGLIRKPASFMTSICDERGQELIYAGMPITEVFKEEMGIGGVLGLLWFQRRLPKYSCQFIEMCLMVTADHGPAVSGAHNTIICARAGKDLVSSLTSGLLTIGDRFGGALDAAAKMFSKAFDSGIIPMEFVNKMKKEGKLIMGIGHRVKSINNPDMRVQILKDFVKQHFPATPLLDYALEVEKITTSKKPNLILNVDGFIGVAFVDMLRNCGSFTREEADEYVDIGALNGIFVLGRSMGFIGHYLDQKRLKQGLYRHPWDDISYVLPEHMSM
The experiment in a line: In Vitro evaluation for the CF1 liver enzyme activity on ATP-Citrate Lyase exchange at concentration 100 uM. A digest of the protocol: as §1

Series [3] deals with Cholesterol 7-alpha-hydroxylase (Cytochrome P450 7A1) (Mus musculus, UniProt Q64505). Kind of series: In vivo effect on Cholesterol 7-alpha-hydroxylase activity in CF1 mice after 16 days at 60 mg/kg oral dose. It counts as functional, organism-based. Also noted: dose 60 mg/kg, route oral. Conditions: read-out: Control. A digest of the protocol:
(§2)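 CF1 male mice are dosed orally at 10–60 mg/kg per day for 16 days, with 1% CMC as the control vehicle. Liver is homogenized at 10% in 0.25 M sucrose + 0.001 M EDTA, pH 7.2. Enzymes are assayed by literature methods, with Lowry protein. Activity is given as % of control (X ± SD, N = 6), with p from Student's t test.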

Series [4] has as its system Mus musculus. Kind of series: Compound was evaluated for the hypolipidemic activity in CF1 male mice at a dose of 10 mg/kg orally for Serum triglyceride at 16th day. It counts as functional. The note with it: route oral. Put shortly: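 CF1 male mice received the agent orally in 1% CMC at 10–60 mg/kg per day. Tail-vein blood was taken on days 9 and 16. Serum cholesterol was measured by modified Liebermann–Burchard on duplicate 25-µL samples, and serum triglyceride on day 16 in duplicate 50-µL samples. Values are % of vehicle control, mean ± SD, N = 6; Student's t test.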

For series [5], the system named is Mus musculus. Kind of series: Hypolipidemic activity in CF1 male mice at a dose of 20 mg/kg per day, serum cholesterol measured on the 9th day. It counts as functional. A digest of the protocol: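 CF1 male mice (~30 g) were given 20 mg/kg per day ip at 11:00 a.m.; N = 6 per group. Tail-vein serum was collected in nonheparinized microcapillaries. Cholesterol was measured on days 9 and 16 by modified Liebermann–Burchard on duplicate 25 µL samples. Triglyceride was measured on day 16 in a separate group, duplicate 50 µL. Values are % control ± SD; Student's t test.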

The species named for series [6] is Mus musculus. Kind of series: In Vitro evaluation for the CF1 liver enzyme activity on Acetyl-CoA carboxylase at concentration 50 uM. It is filed as functional. Put shortly: as §1
Series [7] deals with T2, Sterol O-acyltransferase 1 (Mus musculus) (UniProt Q61263).
T2 sequence (whole entry): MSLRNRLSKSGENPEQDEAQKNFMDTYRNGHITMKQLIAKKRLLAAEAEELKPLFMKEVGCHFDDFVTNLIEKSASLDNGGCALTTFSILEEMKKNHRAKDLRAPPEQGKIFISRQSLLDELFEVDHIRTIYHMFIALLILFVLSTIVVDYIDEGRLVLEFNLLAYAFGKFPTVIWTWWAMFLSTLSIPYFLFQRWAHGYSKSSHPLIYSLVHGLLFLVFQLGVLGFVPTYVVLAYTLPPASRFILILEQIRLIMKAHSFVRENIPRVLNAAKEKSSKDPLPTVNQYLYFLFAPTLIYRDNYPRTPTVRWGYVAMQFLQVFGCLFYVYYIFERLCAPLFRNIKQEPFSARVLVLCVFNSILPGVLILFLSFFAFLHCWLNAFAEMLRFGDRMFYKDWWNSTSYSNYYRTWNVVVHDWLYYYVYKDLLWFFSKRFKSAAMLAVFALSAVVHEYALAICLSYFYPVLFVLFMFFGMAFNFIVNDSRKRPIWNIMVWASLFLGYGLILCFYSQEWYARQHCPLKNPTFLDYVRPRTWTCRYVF
The experiment in a line: In Vivo effect for the hypolipidemic activity on Acyl-COA cholesterol acyltransferase in CF1 mice after 16 days of oral administration at a dose of 10 mg/kg. Also noted: dose 10 mg/kg. It is filed as functional, organism-based. Put shortly:
as §2

The test system of series [8] is Rattus norvegicus. Kind of series: Compound was evaluated for the hypolipidemic activity at 20 mg/kg per day orally for 14 days on neutral lipids content in rat HDL. The note with it: route oral. It is filed as functional. Put shortly: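 Male Sprague–Dawley rats (~300 g) were dosed orally each day. Blood was drawn from the abdominal vein. Lipoprotein fractions (chylomicron, VLDL, LDL, HDL) were separated by the Hatch–Lees and Havel methods. Each fraction was assayed for cholesterol, triglyceride (enzymatic kit), neutral lipids, phospholipids and Lowry protein. Values are % of 1% CMC vehicle control, N = 6.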

The species entered for series [9] is Mus musculus. The experiment in a line: In Vitro evaluation for the CF1 liver enzyme activity on phosphatidate phosphohydrolase at concentration 200 uM. Put shortly: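 Mouse liver enzymes assayed in vitro on 10% homogenates of CF1 male mouse liver, with test drug added at 50–200 μM. Each enzyme follows a published procedure. Protein is measured by Lowry. Activity is given as % of untreated control (X ± SD, N = 6).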

Series [10] deals with Mus musculus. The experiment in a line: In Vivo effect for the hypolipidemic activity on phosphatidate phosphohydrolase in CF1 mice after 16 days administered orally at a dose of 10 mg/kg. On the set-up: dose 10 mg/kg. It counts as organism-based. A digest of the protocol:
as §2

Cholesterol 7-alpha-hydroxylase (Cytochrome P450 7A1), sequence (Q64505 whole entry): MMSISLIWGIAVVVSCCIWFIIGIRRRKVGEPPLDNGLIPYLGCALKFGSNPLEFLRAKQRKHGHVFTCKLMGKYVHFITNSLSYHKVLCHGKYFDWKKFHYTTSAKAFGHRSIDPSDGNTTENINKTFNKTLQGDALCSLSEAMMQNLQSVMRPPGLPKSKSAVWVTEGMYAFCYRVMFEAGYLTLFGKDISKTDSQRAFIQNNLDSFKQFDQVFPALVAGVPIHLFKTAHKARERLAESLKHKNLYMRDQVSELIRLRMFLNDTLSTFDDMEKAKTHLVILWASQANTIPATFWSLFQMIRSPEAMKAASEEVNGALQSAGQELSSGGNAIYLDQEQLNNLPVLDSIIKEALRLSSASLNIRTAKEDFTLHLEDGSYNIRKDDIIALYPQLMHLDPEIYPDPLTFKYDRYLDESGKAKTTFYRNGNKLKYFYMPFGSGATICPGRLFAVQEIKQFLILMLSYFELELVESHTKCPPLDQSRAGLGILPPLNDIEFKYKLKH

On to `COc1ccc(C2C(=O)c3ccccc3C2=O)cc1` [ANISINDIONE], for which the Control worked out at 93% in series [1]; 51% in series [2]; 64% in series [4]; 118% in [6]; 92% in series [7]; 113% in series [8]. The Control amounted to 11% in series [9] and 53% in series [10]. The activity at 384 h in series [3] is 60%. In addition, the “Serum cholesterol, % of control” value in series [5] is on record as 58%.
